Experimental data published in publication PMC11605132 (eClinicalMedicine, 2024).
“Also recorded” adds a separate entry of the source. Where two headings read alike, the source gives them in different places.

Assays:
patients with AIS [1] = assay: All adverse events, AMFIS phase II trial; type: in vivo, human
How it was run: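 Double-blind, 2:1 stratified block randomization by age (<75, 75–90 years) against a placebo vial of 50 mg D-mannitol. Patients were aged 20–90 with new DWI lesions and treated within 24 h of onset. AEs were monitored from infusion start to 3 days after the intervention ended, with close blood-pressure watch. Severity was graded on five levels (mild to death), and an independent committee judged causality.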

patients with AIS [2] = assay: NIHSS score, primary efficacy endpoint, AMFIS trial; type: in vivo, human
How it was run: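 Trained stroke neurologists scored NIHSS at baseline, 8, 24 and 72 h after infusion start, and on Day 7, keeping the same examiner per patient where possible. Least square means with 95% CI came from generalized estimating equations. Fixed effects were treatment, time point and treatment×time, with baseline NIHSS as covariate. The same model compared the pulsed and continuous-pulsed groups.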

[3] = type: in vivo; conditions: human, plasma, 9 ng/kg/min, mean ± SD
patients with AIS [4] = assay: Intracerebral hemorrhage on CT and MRI, AMFIS trial; type: in vivo, human; conditions: Day 1 to Day 90
How it was run: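 Patients (20–90 years, new DWI lesion, treated within 24 h of onset) were randomized 2:1 to adrenomedullin or a D-mannitol placebo under double-blind conditions. Non-contrast CT was performed at 24 h and on Day 7, and MRI on Day 90.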

healthy volunteers = conditions: cited from earlier work
[5] = patients receiving adrenomedullin, n=40

SMILES: CC[C@H](C)[C@H](NC(=O)[C@H](CCC(N)=O)NC(=O)[C@H](Cc1c[nH]cn1)NC(=O)[C@H](C)NC(=O)[C@H](CC(C)C)NC(=O)[C@H](CCCCN)NC(=O)[C@H](CCC(N)=O)NC(=O)[C@@H](NC(=O)[C@@H](NC(=O)[C@@H]1CSSC[C@H](NC(=O)CNC(=O)[C@H](Cc2ccccc2)NC(=O)[C@H](CO)NC(=O)[C@H](CCCNC(=N)N)NC(=O)[C@H](CC(C)C)NC(=O)CNC(=O)[C@H](CCC(N)=O)NC(=O)[C@H](Cc2ccccc2)NC(=O)[C@H](CC(N)=O)NC(=O)[C@H](CC(N)=O)NC(=O)[C@H](CCSC)NC(=O)[C@H](CO)NC(=O)[C@H](CCC(N)=O)NC(=O)[C@H](CCCNC(=N)N)NC(=O)[C@@H](N)Cc2ccc(O)cc2)C(=O)N[C@@H](CCCNC(=N)N)C(=O)N[C@@H](Cc2ccccc2)C(=O)NCC(=O)N[C@@H]([C@@H](C)O)C(=O)N1)[C@@H](C)O)C(C)C)C(=O)N[C@@H](Cc1ccc(O)cc1)C(=O)N[C@@H](CCC(N)=O)C(=O)N[C@@H](Cc1ccccc1)C(=O)N[C@H](C(=O)N[C@@H](CC(=O)O)C(=O)N[C@@H](CCCCN)C(=O)N[C@@H](CC(=O)O)C(=O)N[C@@H](CCCCN)C(=O)N[C@@H](CC(=O)O)C(=O)N[C@@H](CC(N)=O)C(=O)N[C@H](C(=O)N[C@@H](C)C(=O)N1CCC[C@H]1C(=O)N[C@@H](CCCNC(=N)N)C(=O)N[C@@H](CO)C(=O)N[C@@H](CCCCN)C(=O)N[C@H](C(=O)N[C@@H](CO)C(=O)N1CCC[C@H]1C(=O)N[C@@H](CCC(N)=O)C(=O)NCC(=O)N[C@@H](Cc1ccc(O)cc1)C(N)=O)[C@@H](C)CC)C(C)C)[C@@H](C)O [adrenomedullin]
- patients with AEs, n (%, 95% CI) (patients with AIS [1]; C/P-AM): 14
- patients with AEs, n (%, 95% CI) (patients with AIS [1]; P-AM): 11
- cases of drop in blood pressure (patients with AIS [1]; adrenomedullin group, n=40): 10.0%
- cases of low blood pressure (patients with AIS [1]; adrenomedullin group, n=40): 2.5%
- life-threatening AEs or death (patients with AIS [1]; first-half and second-half cohorts): No life-threatening AEs or death were reported
- Laboratory tests (patients with AIS [1]; in vivo): no clinically significant changes
- tolerability (patients with AIS [1]; non-severe, non-embolic AIS): well tolerated
- SAEs related to the intervention (patients with AIS [1]; [5]): Neither intervention-related serious adverse events nor severe adverse events were observed; also recorded: no “SAEs related to the intervention” were reported; also recorded: No SAEs were observed
- Severe AEs (grade 3) (patients with AIS [1]; [5]): observed only in the placebo group
- Intergroup difference in NIHSS changes, LSM (95% CI) (patients with AIS [2]; 7-day, AM minus placebo, GEE model): 0.32 (−0.91–1.56)
- NIHSS changes from pre-treatment, LSM (SE; 95% CI in text) (patients with AIS [2]; 7-day, AM n=40, GEE model): −0.76
- Intergroup difference in NIHSS changes, LSM (95% CI) (patients with AIS [2]; 7-day, C/P-AM minus P-AM, GEE): 0.67 (−0.64–1.98)
- NIHSS changes from pre-treatment, LSM (SE; 95% CI in text) (patients with AIS [2]; 7-day, C/P-AM, GEE, dose-finding analysis): −0.42
- NIHSS changes from pre-treatment, LSM (SE; 95% CI in text) (patients with AIS [2]; 7-day, P-AM, GEE, dose-finding analysis): −1.08
- Intergroup difference in NIHSS changes, LSM (95% CI) (patients with AIS [2]; 8-h, AM minus placebo, GEE model): 0.25 (−0.24–0.74)
- Intergroup difference in NIHSS changes, LSM (95% CI) (patients with AIS [2]; 8-h, C/P-AM minus P-AM, GEE): 0.52 (−0.12–1.16)
- Intergroup difference in NIHSS changes, LSM (95% CI) (patients with AIS [2]; 24-h, AM minus placebo, GEE model): 0.15 (−0.46–0.75)
- Intergroup difference in NIHSS changes, LSM (95% CI) (patients with AIS [2]; 24-h, C/P-AM minus P-AM, GEE): 0.62 (−0.29–1.53)
- Intergroup difference in NIHSS changes, LSM (95% CI) (patients with AIS [2]; 72-h, AM minus placebo, GEE model): 0.35 (−0.93–1.63)
- Intergroup difference in NIHSS changes, LSM (95% CI) (patients with AIS [2]; 72-h, C/P-AM minus P-AM, GEE): 0.32 (−1.09–1.72)
- mean change in the NIHSS score from pre-treatment to Day 7 (patients with AIS [2]; C/P-AM): −0.45
- median change in the NIHSS score from pre-treatment to Day 7 (patients with AIS [2]; C/P-AM): −0.5
- mean change in the NIHSS score from pre-treatment to Day 7 (patients with AIS [2]; P-AM): −1.05
- median change in the NIHSS score from pre-treatment to Day 7 (patients with AIS [2]; P-AM): −1
- efficacy on NIHSS scores (patients with AIS [2]; in vivo): not demonstrated
- mean change in the NIHSS score from pre-treatment to Day 7 (patients with AIS [2]; [5]): −0.75
- median change in the NIHSS score from pre-treatment to Day 7 (patients with AIS [2]; [5]): −1.00
- Cmax ([3]; C/P-AM): 0.061 ng/mL
- Cmax ([3]; P-AM): 0.0442 ng/mL
- intracerebral hemorrhage on CT and MRI (patients with AIS [4]): no intracerebral hemorrhage was observed
- half-life (healthy volunteers): < 1 h
- blood levels of adrenomedullin (healthy volunteers; dose of 9 ng/kg/min): 0.01 to 0.02 ng/mL
- severe adverse events (healthy volunteers; healthy volunteers): no severe adverse events
